Data reported in ChEMBL document CHEMBL5143562, “α-Synuclein Aggregation Inhibitory Prunolides and a Dibrominated β-Carboline Sulfamate from the Ascidian Synoicum prunum” (J Nat Prod, 2022).
The source made the active and inactive calls. No cut-off for these calls is given here.

Key:
[1] = Selectivity index, ratio of IC50 for cytotoxicity against human HEK293 cells to IC50 for antiplasmodial activity against Plasmodium falciparum 3D7; assay type: toxicity, cell-based; details: read-out: Ratio IC50
[2] = system: HEK293; experiment: Cytotoxicity against human HEK293 cells measured after 72 hrs by resazurin assay; assay type: toxicity, cell-based; details: hek293, 72 h
Summary of the method: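 HEK293 cells, 2000 per well, exposed to compound for 72 h at 37 °C. Medium then swapped for 44 µM resazurin for 6 h and fluorescence read. Viability referenced to 40 µM puromycin (positive) and 0.4% DMSO (negative). IC50 by curve fitting.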

[3] = system: Plasmodium falciparum; experiment: Antiplasmodial activity against Plasmodium falciparum 3D7 assessed as inhibition of parasite growth incubated for 72 hrs by DAPI staining based confocal microscopic analysis; assay type: functional, organism-based; details: 3D7, 72 h
Summary of the method: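 P. falciparum 3D7 in imaging plates, 2% parasitemia, 0.3% hematocrit, 16-point dilution series 0.4 nM–40 µM (N=2), 72 h at 37 °C under 5% O2/5% CO2/90% N2. DAPI stain, confocal imaging. Percent inhibition normalised to in-plate 5 µM puromycin (positive) and 0.4% DMSO (negative) controls. IC50 from sigmoidal nonlinear regression.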

[4] = target: Alpha-synuclein (Homo sapiens) (UniProt P37840); experiment: Binding affinity to alpha-Synuclein (unknown origin) at compound to protein molar ratio of 5:1 incubated for 3 hrs by mass spectroscopy analysis
Summary of the method: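 α-Syn (10 µM) in 10 mM ammonium acetate. Compound (100 µM, in methanol) added at 5:1 ligand:protein and kept 3 h at rt. Positive-mode HRESIMS, calibrated with sodium trifluoroacetate. Spectra inspected for extra peaks of protein–ligand complexes; scored yes/no.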

[5] = target: Alpha-synuclein (Homo sapiens) (UniProt P37840); experiment: Inhibition of alpha-Synuclein (unknown origin) aggregation assessed as times difference in midpoint of aggregation at compound to protein molar ratio of 5:1 incubated for 36 hrs under shaking condition and measured every 6 hrs by Thioflavin T based fluorescence assay relative to control
Summary of the method: (§1)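 Wells held 80 µM α-syn, 50 µM ThT (from 5 mM stock in glycine-NaOH pH 8.0), 80–400 µM compound, saline Tris buffer and a teflon ball. Shaken at 100 rpm, 37 °C, 36 h. Fluorescence (ex 460/em 500 nm) read every 6 h, triplicates. Protein-only wells set 100% aggregation. Percent inhibition taken at end; t50 is the shift in h of the aggregation midpoint.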

[6] = system: Staphylococcus aureus; experiment: Antibacterial activity against methicillin-sensitive Staphylococcus aureus ATCC 25923 assessed as inhibition of bacterial growth measured after 18 hrs by resazurin based fluorescent plate reader; assay type: functional, organism-based; details: ATCC 25923, 18 h
Summary of the method: (§2)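 Broth microdilution in lysogeny broth; overnight culture (16-18 h, 37.5 °C) adjusted to 5 × 10^5 CFU/mL inoculum. DMSO stocks serially diluted 1:2 (ten-fold series); fusidic acid positive and 5% DMSO negative controls. Plates shaken at 100 rpm, 18 h at 37.5 °C, then 704 µM resazurin added (stock), further 1 h; fluorescence ex 544/em 590 nm.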

[7] = system: Staphylococcus aureus; experiment: Antibacterial activity against methicillin-resistant Staphylococcus aureus ATCC 43300 assessed as inhibition of bacterial growth measured after 18 hrs by resazurin based fluorescent plate reader; assay type: functional, organism-based; details: ATCC 43300, 18 h; summary of the method: as §2
[8] = target: Alpha-synuclein (Homo sapiens) (UniProt P37840); experiment: Inhibition of alpha-Synuclein (unknown origin) aggregation assessed as time difference in midpoint of aggregation at compound to protein molar ratio of 1:1 incubated for 36 hrs under shaking condition and measured every 6 hrs by Thioflavin T based fluorescence assay relative to control; summary of the method: as §1
[9] = target: Alpha-synuclein (Homo sapiens) (UniProt P37840); experiment: Inhibition of alpha-Synuclein (unknown origin) aggregation at compound to protein molar ratio of 5:1 incubated for 36 hrs under shaking condition and measured every 6 hrs by Thioflavin T based fluorescence assay relative to control; details: concentration not given here; summary of the method: as §1
[10] = target: Alpha-synuclein (Homo sapiens) (UniProt P37840); experiment: Inhibition of alpha-Synuclein (unknown origin) aggregation at compound to protein molar ratio of 1:1 incubated for 36 hrs under shaking condition and measured every 6 hrs by Thioflavin T based fluorescence assay relative to control; details: concentration not given here; summary of the method: as §1
[11] = Toxicity in mouse primary midbrain culture assessed as change in tyrosine hydroxylase positive dopamine neuron at 0.5 uM; assay type: tissue-based
Summary of the method: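 Primary embryonic mouse midbrain cultures given sonicated mouse α-syn PFFs (2.5 µg/mL final) on DIV8. Compound, 0.1% DMSO vehicle or 50 ng/mL GDNF added ~15 min later. Fixed DIV15, immunostained for TH and pSer129-α-syn, DAPI nuclei. Nine fields per well imaged at 10×. TH+ neurons with/without pSyn aggregates counted. ≥3 independent cultures, ≥3 wells each. Randomized-block ANOVA with Benjamini-Krieger-Yekutieli correction, mean ± SD.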

[12] = target: Alpha-synuclein (Mus musculus) (UniProt O55042); experiment: Inhibition of PFF-induced alpha-Synuclein aggregation in mouse primary midbrain culture assessed as decrease in tyrosine hydroxylase positive dopamine neuron with p-Syn aggregation at 0.5 uM incubated for 7 days by immunostaining analysis; details: time 7.0 day

SMILES	selectivity ratio [1]	Activity [2]	IC50 [3] [µM]	Activity [4]	TIME [5] [h]	IC50 [6] [µM]	IC50 [7] [µM]	TIME [8] [h]	inhibition [9] [%]	inhibition [10] [%]	Activity [11]	inhibition [12]
O=C(O)c1cc2c([nH]c3ccc(Br)cc32)c(C(=O)c2cn(S(=O)(=O)O)c3ccc(Br)cc23)n1	2.66	Toxic	15.1	–	–	–	–	–	–	–	–	–
O=C1C=C(c2ccc(O)cc2)[C@]2(O1)O[C@]1(OC(=O)C=C1c1ccc(O)cc1)C(c1ccc(O)c(Br)c1)=C2c1ccc(O)cc1	–	–	–	Active	4	10.8	16.1	2	92.9	24.9	–	–
O=C1C=C(c2ccc(O)c(Br)c2)[C@]2(O1)O[C@]1(OC(=O)C=C1c1ccc(O)c(Br)c1)C(c1ccc(O)c(Br)c1)=C2c1ccc(O)c(Br)c1	–	–	–	Active	–	–	–	–	–	–	–	–
O=C1C=C(c2ccc(O)cc2)[C@]2(O1)O[C@]1(OC(=O)C=C1c1ccc(O)cc1)C(c1ccc(O)cc1)=C2c1ccc(O)cc1	7.6	Toxic	5.1	Active	14.5	> 10	> 10	6.2	75.2	60	Non-Toxic	–
O=C1C=C(c2cc(Br)c(O)c(Br)c2)[C@]2(O1)O[C@]1(OC(=O)C=C1c1cc(Br)c(O)c(Br)c1)C(c1cc(Br)c(O)c(Br)c1)=C2c1cc(Br)c(O)c(Br)c1	–	Toxic	–	Active	13.7	> 10	> 10	10	89	13.3	Non-Toxic	–
O=C1C=C(c2cc(Br)c(O)c(Br)c2)[C@]2(O1)O[C@]1(OC(=O)C=C1c1cc(Br)c(O)c(Br)c1)C(c1ccc(O)c(Br)c1)=C2c1ccc(O)c(Br)c1	–	Toxic	–	Active	10	> 10	> 10	9.4	99.9	34.3	Non-Toxic	Active
O=C(O[C@@H]1Cc2c(O)cc(O)cc2O[C@@H]1c1cc(O)c(O)c(O)c1)c1cc(O)c(O)c(O)c1	–	–	–	Active	11.1	–	–	9.4	98.9	–	–	–
O=C1C=C(c2ccc(O)cc2)[C@]2(O1)O[C@@]1(OC(=O)C=C1c1ccc(O)cc1)C(c1ccc(O)cc1)=C2c1ccc(O)cc1	–	–	–	Active	2.3	> 10	> 10	0	51.5	22.1	–	–
O=C1C=C(c2cc(Br)c(O)c(Br)c2)[C@]2(O1)O[C@]1(OC(=O)C=C1c1cc(Br)c(O)c(Br)c1)C(c1ccc(O)c(Br)c1)=C2c1ccc(O)cc1	–	–	–	Active	–	12.2	11.6	–	–	–	–	–
O=C1C=C(c2ccc(O)cc2)[C@]2(O1)O[C@]1(OC(=O)C=C1c1ccc(O)c(Br)c1)C(c1ccc(O)cc1)=C2c1ccc(O)cc1	–	–	–	Active	4	> 10	> 10	1	97.6	39	–	–
O=C1C=C(c2cc(Br)c(O)c(Br)c2)[C@]2(O1)O[C@]1(OC(=O)C=C1c1ccc(O)cc1)C(c1ccc(O)c(Br)c1)=C2c1ccc(O)cc1	–	–	–	Active	–	> 10	> 10	–	–	–	–	–
